# Measurements as given in ChEMBL document CHEMBL3870311, “Synthesis and biological evaluation of C1-O-substituted-3-(3-butylamino-2-hydroxy-propoxy)-xanthen-9-one as topoisomerase IIα catalytic inhibitors” (Eur J Med Chem, 2016).
# The source made the active and inactive calls. The calls are words filed in the database; no cut-off is given here.
# Assays:
# [1] = target: T1, DNA topoisomerase 2-alpha (Homo sapiens, UniProt P11388); assay: Inhibition of topoisomerase-2 alpha catalytic activity in human T47D cells assessed as increase in free topoisomerase-2 alpha level at 50 uM after 2 hrs by Western blot method; type: cell-based
# T1 sequence (P11388 whole entry): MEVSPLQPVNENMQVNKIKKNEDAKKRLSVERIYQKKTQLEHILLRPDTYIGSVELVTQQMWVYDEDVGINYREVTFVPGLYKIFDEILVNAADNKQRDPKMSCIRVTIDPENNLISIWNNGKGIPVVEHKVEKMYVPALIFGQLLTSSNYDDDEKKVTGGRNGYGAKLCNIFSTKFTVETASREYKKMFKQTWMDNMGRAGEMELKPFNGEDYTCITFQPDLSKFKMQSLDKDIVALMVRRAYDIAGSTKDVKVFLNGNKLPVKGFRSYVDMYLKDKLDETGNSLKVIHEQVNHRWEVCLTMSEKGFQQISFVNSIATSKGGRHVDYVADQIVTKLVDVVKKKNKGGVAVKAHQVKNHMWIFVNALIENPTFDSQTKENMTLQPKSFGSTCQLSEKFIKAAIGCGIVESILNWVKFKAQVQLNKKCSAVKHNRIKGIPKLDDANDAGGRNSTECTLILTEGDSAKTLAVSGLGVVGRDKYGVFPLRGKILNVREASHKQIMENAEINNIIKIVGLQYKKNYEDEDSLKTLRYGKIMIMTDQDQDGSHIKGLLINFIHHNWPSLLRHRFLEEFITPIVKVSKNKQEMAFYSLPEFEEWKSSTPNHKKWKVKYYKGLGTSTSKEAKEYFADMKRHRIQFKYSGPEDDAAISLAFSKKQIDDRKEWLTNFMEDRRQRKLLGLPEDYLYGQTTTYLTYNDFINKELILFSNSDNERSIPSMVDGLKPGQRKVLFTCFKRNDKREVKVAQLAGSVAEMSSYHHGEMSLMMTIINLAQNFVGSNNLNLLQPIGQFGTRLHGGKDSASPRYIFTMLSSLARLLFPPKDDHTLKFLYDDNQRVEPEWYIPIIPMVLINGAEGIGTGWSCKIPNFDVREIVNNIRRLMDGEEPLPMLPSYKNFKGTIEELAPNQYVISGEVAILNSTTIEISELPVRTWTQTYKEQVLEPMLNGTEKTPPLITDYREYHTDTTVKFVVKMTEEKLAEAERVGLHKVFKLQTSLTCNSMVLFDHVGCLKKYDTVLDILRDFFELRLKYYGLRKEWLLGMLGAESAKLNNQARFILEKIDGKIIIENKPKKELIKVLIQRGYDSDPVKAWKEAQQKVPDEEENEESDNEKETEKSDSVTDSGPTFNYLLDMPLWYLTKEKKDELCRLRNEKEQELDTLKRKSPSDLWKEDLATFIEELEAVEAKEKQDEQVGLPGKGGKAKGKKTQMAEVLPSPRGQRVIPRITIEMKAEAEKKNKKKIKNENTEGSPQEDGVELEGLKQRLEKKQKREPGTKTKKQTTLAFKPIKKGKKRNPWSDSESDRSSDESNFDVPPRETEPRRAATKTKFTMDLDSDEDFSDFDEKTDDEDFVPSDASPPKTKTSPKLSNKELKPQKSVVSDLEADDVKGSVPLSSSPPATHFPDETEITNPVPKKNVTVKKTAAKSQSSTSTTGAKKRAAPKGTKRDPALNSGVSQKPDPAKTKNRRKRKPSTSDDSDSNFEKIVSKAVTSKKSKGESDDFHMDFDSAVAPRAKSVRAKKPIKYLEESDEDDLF
# Outline: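 T47D cells (2 x 10^5 per well) seeded overnight, treated 2 h at 37 °C with 50 µM compound or etoposide in serum-free RPMI. Harvested cells washed in PBS, lysed in 62.5 mM Tris-HCl pH 6.8, 1 mM EDTA, 2% SDS with sonication; cleared supernatant run on 10% SDS-PAGE and free topo IIα detected by Western blot.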
# [2] = Cytotoxicity against human HCT15 cells assessed as reduction in cell growth after 72 hrs by CCK8 assay; type: functional, cell-based; settings: HCT-15, 72 h
# Outline: (§1)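 Cells (2~4 x 10^4 per well) seeded overnight in media with 10% FBS, 37 °C, 5% CO₂, then exposed to graded compound concentrations for 72 h. CCK-8 solution added for a further 4 h; absorbance read at 450 nm. IC₅₀ from four-parameter logistic fit; adriamycin, etoposide and camptothecin as positive controls.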
# [3] = Cytotoxicity against human NCI-N87 cells assessed as reduction in cell growth after 72 hrs by CCK8 assay; type: functional, cell-based; settings: NCI-N87, 72 h; outline: as §1
# [4] = target: T1, DNA topoisomerase 2-alpha; assay: Inhibition of human topoisomerase-2 alpha at 100 uM using supercoiled pBR322 DNA as substrate after 30 mins by agarose gel electrophoresis method relative to control
# [5] = target: T1, DNA topoisomerase 2-alpha; assay: Inhibition of human topoisomerase-2 alpha at 20 uM using supercoiled pBR322 DNA as substrate after 30 mins by agarose gel electrophoresis relative to control
# [6] = Cytotoxicity against human HeLa cells assessed as reduction in cell growth after 72 hrs by CCK8 assay; type: functional, cell-based; outline: as §1
# [7] = Cytotoxicity against human T47D cells assessed as reduction in cell growth after 72 hrs by CCK8 assay; type: functional, cell-based; outline: as §1
# [8] = target: T1, DNA topoisomerase 2-alpha; assay: Poisoning activity at human topoisomerase-2 alpha assessed as stabilization of enzyme-pBR322 DNA cleavage complex by measuring linear DNA formation at 100 uM after 30 mins by agarose gel electrophoresis; settings: 0.5 h
# [9] = target: T1, DNA topoisomerase 2-alpha; assay: Poisoning activity at topoisomerase-2 alpha in human T47D cells assessed as induction of DNA damage by measuring comet formation at 5 to 10 uM after 24 hrs by SYBR Green staining based inverted fluorescence microscopic analysis; type: cell-based
# Outline: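 Alkaline comet assay: T47D cells seeded in six-well plates, treated at ~70% confluence with 5 or 10 µM compound for 24 h, trypsinized, embedded in low-melting agarose. Lysis 30 min at 4 °C, alkaline unwinding (pH>13) 30 min, electrophoresis 20 min at 15 V, SYBR Green stain; imaged by inverted fluorescence microscopy, percent DNA in tail quantified.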
SMILES,inhibition [1],inhibition [4],inhibition [5],IC50 [2],IC50 [3],IC50 [6],IC50 [7],Activity [8],Activity [9]
CCCCNCC(O)COc1cc(OCCc2ccc(Cl)cc2)c2c(=O)c3ccccc3oc2c1 (centres undefined),Active,94.4%,23 to 23.3%,2.13 µM,3.63 µM,1.37 µM,0.63 µM,,
CCCCNCC(O)COc1cc(OCc2ccc(OC)cc2)c2c(=O)c3cccc(OC)c3oc2c1 (centres undefined),,44.8%,13.9%,2.29 µM,0.25 µM,1.82 µM,1.52 µM,,
CCCCNCC(O)COc1cc(OCc2ccccc2)c2c(=O)c3ccccc3oc2c1 (centres undefined),,65.4%,22.2%,3.09 µM,1.44 µM,7.05 µM,2.81 µM,,
COc1cc([C@@H]2c3cc4c(cc3[C@@H](O[C@@H]3O[C@@H]5CO[C@@H](C)O[C@H]5[C@H](O)[C@H]3O)[C@H]3COC(=O)[C@H]23)OCO4)cc(OC)c1O [ETOPOSIDE],,,45.6%,1.06 µM,1.29 µM,10 µM,2.8 µM,Active,Active
CCCCNCC(O)COc1cc(OCc2ccc(OC)cc2)c2c(=O)c3ccccc3oc2c1 (centres undefined),,55.9%,21.1%,2.17 µM,1.8 µM,4.81 µM,1.41 µM,,
CCCCNCC(O)COc1cc(OCCc2cccc(Cl)c2)c2c(=O)c3ccccc3oc2c1 (centres undefined),Active,46.2%,16.6%,2.28 µM,0.38 µM,2.56 µM,1.72 µM,,
CCCCNCC(O)COc1cc(OCc2cccc(OC)c2)c2c(=O)c3ccccc3oc2c1 (centres undefined),,58.7%,19.5%,1.91 µM,0.07 µM,5.86 µM,2.57 µM,,

# Second part, led by results:
inhibition [1],inhibition [4],inhibition [5],SMILES,IC50 [2],IC50 [3],IC50 [6],IC50 [7],Activity [8],Activity [9]
,36.3%,9.5%,CCCCCOc1cc(OCC(O)CNCCCC)cc2oc3c(OC)cccc3c(=O)c12 (centres undefined),1.81 µM,0.48 µM,3.84 µM,0.78 µM,,
,41.6%,12.4%,CCCCNCC(O)COc1cc(OCc2cccc(OC)c2)c2c(=O)c3cccc(OC)c3oc2c1 (centres undefined),1.74 µM,1.32 µM,2.3 µM,1.36 µM,,
Active,62.8%,20.4%,CCCCNCC(O)COc1cc(OCCc2cccc(Cl)c2)c2c(=O)c3cccc(OC)c3oc2c1 (centres undefined),1.49 µM,0.4 µM,2.6 µM,0.19 µM,,
